Data on 20 compounds can be found in ChEMBL document CHEMBL4813921, “Optimization of WZ4003 as NUAK inhibitors against human colorectal cancer” (Eur J Med Chem, 2021).

The structures appear in SMILES notation. Calls of active or inactive are those of the source. The rule behind the calls is not given here.

Experiment [1] addresses T1, NUAK family SNF1-like kinase 2 (Homo sapiens) (UniProt Q9H093).
T1 sequence (whole entry): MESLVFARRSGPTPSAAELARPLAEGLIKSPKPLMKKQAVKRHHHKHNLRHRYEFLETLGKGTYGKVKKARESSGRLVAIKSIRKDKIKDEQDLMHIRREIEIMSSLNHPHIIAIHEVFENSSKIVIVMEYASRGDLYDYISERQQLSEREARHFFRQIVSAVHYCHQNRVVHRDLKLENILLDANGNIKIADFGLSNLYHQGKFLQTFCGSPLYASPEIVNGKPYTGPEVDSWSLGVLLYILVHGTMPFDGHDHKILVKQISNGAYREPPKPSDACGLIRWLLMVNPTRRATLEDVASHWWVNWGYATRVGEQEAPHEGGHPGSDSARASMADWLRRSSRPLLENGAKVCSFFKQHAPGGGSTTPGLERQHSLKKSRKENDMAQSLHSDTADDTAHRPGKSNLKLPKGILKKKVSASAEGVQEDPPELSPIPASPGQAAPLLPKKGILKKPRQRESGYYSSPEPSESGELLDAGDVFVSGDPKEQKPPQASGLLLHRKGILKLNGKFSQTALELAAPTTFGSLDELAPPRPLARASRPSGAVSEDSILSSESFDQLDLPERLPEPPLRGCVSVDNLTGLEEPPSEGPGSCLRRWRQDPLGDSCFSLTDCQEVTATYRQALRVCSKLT
Description: Inhibition of NUAK2 (unknown origin) at 10 uM using CHKtide as substrate in presence of ATP measured after 60 mins by ADP-Glo assay.

Experiment [2] deals with T2, NUAK family SNF1-like kinase 1 (Homo sapiens) (UniProt O60285).
T2 sequence (whole entry): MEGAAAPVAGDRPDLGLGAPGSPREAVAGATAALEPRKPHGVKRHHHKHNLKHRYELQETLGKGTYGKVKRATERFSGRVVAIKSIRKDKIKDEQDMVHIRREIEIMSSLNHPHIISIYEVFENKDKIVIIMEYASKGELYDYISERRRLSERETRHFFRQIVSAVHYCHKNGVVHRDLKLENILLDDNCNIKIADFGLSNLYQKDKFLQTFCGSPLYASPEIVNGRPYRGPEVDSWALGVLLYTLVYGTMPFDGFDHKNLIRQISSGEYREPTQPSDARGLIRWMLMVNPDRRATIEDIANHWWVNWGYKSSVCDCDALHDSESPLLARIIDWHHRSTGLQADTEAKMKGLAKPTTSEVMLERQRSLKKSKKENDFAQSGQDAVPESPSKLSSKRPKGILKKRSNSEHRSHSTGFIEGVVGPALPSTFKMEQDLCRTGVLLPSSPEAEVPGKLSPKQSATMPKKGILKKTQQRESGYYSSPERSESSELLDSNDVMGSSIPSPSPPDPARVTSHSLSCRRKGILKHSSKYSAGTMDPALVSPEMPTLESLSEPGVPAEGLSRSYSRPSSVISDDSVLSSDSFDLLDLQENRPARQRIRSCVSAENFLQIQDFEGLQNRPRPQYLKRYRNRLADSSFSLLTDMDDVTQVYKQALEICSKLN
Briefly: Inhibition of NUAK1 (unknown origin) at 10 uM using CHKtide as substrate in presence of ATP measured after 60 mins by ADP-Glo assay.

Experiment [3] deals with U2OS. Description: Antiproliferative activity against human U2OS cells assessed as reduction in cell viability at 10 uM measured after 1 to 5 days by MTT assay. The conditions noted are these: time 1-5 day. The class given is functional. The essentials: (§1)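 MTT viability read daily over 1–5 days of exposure to 10 μM compound; mean ± SD, n = 3.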
Background: Tetrazolium dyes change colour on reduction, which living cells bring about.

Experiment [4] concerns HCT-116. Briefly: Induction of apoptosis in human HCT-116 cells assessed as early apoptotic cells at 10 uM measured after 48 hrs by Annexin V-FITC/PI staining based flow cytometry method (reference value: 0.8%). The experiment is classed as functional. A general note: Flow cytometry measures light scatter and fluorescence of single cells or particles in a stream.
In experiment [5] the test system is U2OS. Briefly: Antiproliferative activity against human U2OS cells at 2.5 to 10 uM measured after 48 hrs by EdU staining based assay. The class given is functional, cell-based. The conditions noted are these: dose 2.5-10 µM. The method, boiled down: (§2)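 Cells exposed to a range of compound concentrations for 48 h, then EdU click-chemistry staining with DAPI counterstain. Confocal high-content imaging; DAPI-positive nuclei counted as total and EdU-positive as proliferating.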

In experiment [6] the test system is U2OS. Description: Induction of apoptosis in human U2OS cells assessed as early apoptotic cells at 10 uM measured after 48 hrs by Annexin V-FITC/PI staining based flow cytometry method (reference value: 2.8%). The class given is functional.
The test system of experiment [7] is U2OS. Briefly: Induction of apoptosis in human U2OS cells assessed as necrotic cells at 10 uM measured after 48 hrs by Annexin V-FITC/PI staining based flow cytometry method (reference value: 0.4%). The experiment is classed as functional.
Experiment [8] deals with SW480. Description: Induction of apoptosis in human SW480 cells assessed as late apoptotic cells at 10 uM measured after 48 hrs by Annexin V-FITC/PI staining based flow cytometry method (reference value: 2.8%). The experiment is classed as functional.
Experiment [9] deals with SW480. Briefly: Induction of apoptosis in human SW480 cells assessed as necrotic cells at 10 uM measured after 48 hrs by Annexin V-FITC/PI staining based flow cytometry method (reference value: 1.4%). The class given is functional.
Experiment [10] has as its system HCT-116. Description: Antiproliferative activity against human HCT-116 cells at 2.5 to 10 uM measured after 48 hrs by EdU staining based assay. The class given is functional, cell-based. The note with it: dose 2.5-10 µM. The method, boiled down: as §2
The subject of experiment [11] is SW480. Description: Induction of apoptosis in human SW480 cells assessed as early apoptotic cells at 10 uM measured after 48 hrs by Annexin V-FITC/PI staining based flow cytometry method (reference value: 2.6%). The experiment is classed as functional.
Experiment [12] relates to SW480. Briefly: Antiproliferative activity against human SW480 cells assessed as reduction in cell viability at 10 uM measured after 1 to 5 days by MTT assay relative to control. The class given is functional, cell-based. The conditions noted are these: time 1-5 day. The essentials: as §1
Experiment [13] relates to HCT-116. Description: Antiproliferative activity against human HCT-116 cells assessed as reduction in cell viability at 10 uM measured after 1 to 5 days by MTT assay relative to control. The conditions noted are these: time 1-5 day. The experiment is classed as functional, cell-based. The essentials: as §1
In experiment [14] the test system is SW480. Description: Antiproliferative activity against human SW480 cells at 2.5 to 10 uM measured after 48 hrs by EdU staining based assay. The class given is functional, cell-based. The note with it: dose 2.5-10 µM. The essentials:
as §2

The subject of experiment [15] is HCT-116. Briefly: Induction of apoptosis in human HCT-116 cells assessed as late apoptotic cells at 10 uM measured after 48 hrs by Annexin V-FITC/PI staining based flow cytometry method (reference value: 1.6%). The experiment is classed as functional.
In experiment [16] the test system is SW480. Briefly: Induction of apoptosis in human SW480 cells assessed as viable cells at 10 uM measured after 48 hrs by Annexin V-FITC/PI staining based flow cytometry method (reference value: 93.2%). The conditions noted are these: read-out: Activity. The class given is functional.
For experiment [17], the system named is HCT-116. Briefly: Induction of apoptosis in human HCT-116 cells assessed as necrotic cells at 10 uM measured after 48 hrs by Annexin V-FITC/PI staining based flow cytometry method (reference value: 2.2%). The experiment is classed as functional.
Experiment [18] has as its system U2OS. Description: Induction of apoptosis in human U2OS cells assessed as viable cells at 10 uM measured after 48 hrs by Annexin V-FITC/PI staining based flow cytometry method (reference value: 95.5%). The conditions noted are these: read-out: Activity. The class given is functional.
Experiment [19] concerns HCT-116. Briefly: Induction of apoptosis in human HCT-116 cells assessed as viable cells at 10 uM measured after 48 hrs by Annexin V-FITC/PI staining based flow cytometry method (reference value: 95.4%). The class given is functional. The conditions noted are these: read-out: Activity.
In experiment [20] the test system is U2OS. Description: Induction of apoptosis in human U2OS cells assessed as late apoptotic cells at 10 uM measured after 48 hrs by Annexin V-FITC/PI staining based flow cytometry method (reference value: 1.3%). The class given is functional.

Broadly, the inhibition is the drop in the measured response relative to a control, in per cent. Turning to `CCC(=O)Nc1cccc(Oc2nc(Nc3ccc(N4CCOCC4)cc3)ncc2Cl)c1`, the inhibition was found to be 43.5% in experiment [1] and 70.9% in experiment [2]. The inhibition at 10 µM with U2OS [3] amounted to 61.3%.
As for `CCC(=O)Nc1cccc(Oc2nc(Nc3ccc(N(C)C)cc3)ncc2Cl)c1`, the results for the inhibition in [1] and in experiment [2] were 31.7% and 72.6%, respectively. For the same compound, the inhibition at 10 µM with U2OS [3] was 60.3%.
Consider `CCC(=O)Nc1cccc(Oc2nc(Nc3ccc(N(CC)CC)cc3OC)ncc2Cl)c1`, for which the inhibition result in [1] was “inactive”. Further, the inhibition in [2] amounted to 10.8%. Besides, in the experiment with U2OS [3], the inhibition at 10 µM is 8.69%.
For the compound `CCC(=O)Nc1cccc(Oc2nc(Nc3ccc(N4CCN(C)CC4)cc3OC)ncc2Cl)c1`, the Activity is 2.9% in the experiment on HCT-116 [4]; 6.2% in the experiment with U2OS [6]; 0.4% in the experiment on U2OS [7]; 2.7% in the experiment with SW480 [8]; 0.8% in the experiment on SW480 [9]; 2% with SW480 [11]. The Activity was 13.7% with HCT-116 [15], 3.2% in the experiment with HCT-116 [17] and 2.6% with U2OS [20]. Besides, the outcome in the experiment with U2OS [5], in the experiment with HCT-116 [10], in the experiment on SW480 [12], with HCT-116 [13] and in the experiment with SW480 [14] was Active. Further, the figures for the inhibition in experiment [1] and in [2] were 84.8% and 85.8%, respectively. In addition, the viability at 10 µM came out at 94.5% in the experiment with SW480 [16], 90.8% in the experiment with U2OS [18] and 80.2% in the experiment with HCT-116 [19]. Besides, in the experiment on U2OS [3], the inhibition at 10 µM was 47.3%.
`CCCN(CCC)c1ccc(Nc2ncc(Cl)c(Oc3cccc(NC(=O)CC)c3)n2)cc1`: in experiment [1], the inhibition entry was “inactive”. In addition, the inhibition in experiment [2] is 9.3%. The inhibition at 10 µM in the experiment on U2OS [3] was determined as 23.9%.
On the same counts, the results for `CCC(=O)Nc1cccc(Oc2nc(Nc3ccc(N4CCCCC4)cc3)ncc2Cl)c1` are 72.3%, 86% and 48.4%.
With `CCC(=O)Nc1cccc(Oc2nc(Nc3ccc(N4CCCC4)cc3OC)ncc2Cl)c1`, in experiment [1], the inhibition result was “inactive”. Moreover, the inhibition in experiment [2] stood at 25.8%. For the same compound, in the experiment with U2OS [3], the inhibition at 10 µM was 18.5%.
On the same counts, the results for `CCCN(CCC)c1ccc(Nc2ncc(Cl)c(Oc3cccc(NC(=O)CC)c3)n2)c(OC)c1` are “inactive”, “inactive” and 33.8%.
On the same counts, the results for `CCC(=O)Nc1cccc(Oc2nc(Nc3ccc(N4CCC(C)CC4)cc3)ncc2Cl)c1` are 24.8%, 13.4% and 44.2%.
The corresponding values for `CCC(=O)Nc1cccc(Oc2nc(Nc3ccc(N4CCC(OC)CC4)cc3OC)ncc2Cl)c1` are “inactive”, 5.08% and 10.8%.
Regarding `CCC(=O)Nc1cccc(Oc2nc(Nc3ccc(N4CCN(C)CC4)cc3Cl)ncc2Cl)c1`, the inhibition turned out to be 69.1% in experiment [1] and 71.5% in [2]. In addition, the inhibition at 10 µM with U2OS [3] came to 34.8%.
For `CCC(=O)Nc1cccc(Oc2nc(Nc3ccc(N4CCC(OC)CC4)cc3)ncc2Cl)c1`, the inhibition in experiment [1] was 53.4%; in [2], 86.5%. In the experiment with U2OS [3], the inhibition at 10 µM is 48.7%.
For `CCC(=O)Nc1cccc(Oc2nc(Nc3ccc(N4CCOCC4)cc3OC)ncc2Cl)c1`, the values for the inhibition in [1] and in [2] were 8.45% and 65.6%, respectively. Moreover, the inhibition at 10 µM in the experiment on U2OS [3] was determined as 9.7%.
On the same counts, the results for `Cc1nc(Nc2cnn(C3CCNCC3)c2)nc2c1N(C)C(=O)c1cc3ccccc3cc1N2C` are 15.6%, 78.3% and 38.6%.
The corresponding values for `CCC(=O)Nc1cccc(Oc2nc(Nc3ccc(N(C)C)cc3OC)ncc2Cl)c1` are 15%, 80.6% and 4.83%.
On the same counts, the results for `CCC(=O)Nc1cccc(Oc2nc(Nc3ccc(N(CC)CC)cc3)ncc2Cl)c1` are 21.2%, 54.4% and 38.8%.
On to `CCC(=O)Nc1cccc(Oc2ccnc(Nc3ccc(N4CCN(C)CC4)cc3)n2)c1`, for which the figures for the inhibition in [1] and in [2] were 48.8% and 85.6%, respectively. Further, the inhibition at 10 µM with U2OS [3] was 24%.
The corresponding values for `CCC(=O)Nc1cccc(Oc2nc(Nc3ccc(N4CCC(C)CC4)cc3OC)ncc2Cl)c1` are “inactive”, 9.2% and 20.9%.
The corresponding values for `CCC(=O)Nc1cccc(Oc2nc(Nc3ccc(N4CCCC4)cc3)ncc2Cl)c1` are “inactive”, “inactive” and 38.5%.
Turning to `CCC(=O)Nc1cccc(Oc2nc(Nc3ccc(N4CCCCC4)cc3OC)ncc2Cl)c1`, the inhibition result in experiment [1] is “inactive”. In addition, the inhibition in [2] worked out at 13.9%. In addition, the inhibition at 10 µM with U2OS [3] came out at 12.9%.
